The values below come from PubChem BioAssay.

Calls of active or inactive are those of the source.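 The calls were made as follows, unless noted: active = viability at or under a set limit in both replicates, limit being median viability minus 3 SD (cut at about 48% in these data, passing the limit was not always enough); inconclusive = at or under the limit in just one replicate; inactive = at or above the limit in both replicates.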

The nature of assay [1]: reducers of endogenous Her2 protein level, primary screen, SKBR3 breast tumor cells, AlphaScreen, ATP viability (AID 461;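 active = Her2 level under about 52% in both replicate screens, with viability over 70% of control, limit read from the data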;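 as to Her2 level: lower value means less Her2 protein in the cells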;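 as to viability: percent of carrier control wells set as 100% viability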). The settings on record: 18-24 h, measured here: SKBR3 viability, ATP luminescence, at 10 µM. On the technique in general: In Alpha technology, singlet oxygen from a donor bead excites a nearby acceptor bead.
The target in assay [2] is Receptor tyrosine-protein kinase erbB-2 (Homo sapiens) (UniProt P04626). The description is as above. The settings on record: 18-24 h, at 10 µM, stronger effect = lower value.
Assay [3] in a line: SK-BR-3 cell growth inhibitors, pilot screen, 24 h, human (AID 572;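 active = viability at or below 10% of carrier control in both of two separate runs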;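 also: compound exposure lasted between 18 and 24 h rather than exactly 24 h; 100% = carrier-treated control wells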). The settings on record: SK-BR-3 viability, CellTiter-Glo luminescence, at 10 µM, stronger effect = lower value. (In general: ATP-based viability assays read luminescence as a measure of living cells.)
Assay [4] in a line: HUVEC growth inhibition – cell-based, human, primary screen (AID 575;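 active = viability at or below 30% in both replicate assays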;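 also: 100% = median of untreated cell wells with 0.1% DMSO on each plate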). To be noted: HUVEC proliferation, CellTiter-Glo luminescence, 72 h; at 10 µM; stronger effect = lower value. Put shortly:
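Timing: 72 h treatment at 37 °C; material: HUVEC primary cells; technique: CellTiter-Glo luminescence measuring cellular ATP; controls: vehicle and MePR control wells; measure: percent of median DMSO-control luminescence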

Assay [5] is described as follows: growth inhibitors of H69AR lung tumor, primary screen, human, duplicate replicates (AID 580).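 Also: 100% = mean luminescence of untreated wells and 0% = no signal.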 To be noted: H69AR lung tumor cells viability, ATP luminescence, 72 h; at 10 µM; stronger effect = lower value.
Assay [6] in a line: reversal of MRP1-mediated doxorubicin resistance, pilot screen, H69AR cells, doxorubicin co-treatment (AID 601;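 active = viability loss from added drug above about 55%, and viability with drug at most 40%, in both replicates, limit read from the data, passing the limit was not always enough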). The settings on record: CellTiter-Glo, 72 h, at 10 µM; for differential viability (reversal): stronger effect = higher value.
The nature of assay [7]: 384-well plate pilot, post-Golgi transport modulator project, inhibition of yeast transport mutant growth (AID 636; in the data active = inhibition above about 31%). The settings on record: absorbance 615 nm, about 18 h, stronger effect = higher value.
The nature of assay [8]: growth suppression of yeast trafficking mutant, preliminary HTS, modulators of trafficking downstream of Golgi apparatus project, 1536-format plate, OD 615 nm (AID 637; in the data active = inhibition above about 30%). The settings on record: yeast transport mutant growth, absorbance 615 nm, 18 h; stronger effect = higher value.
[9] abbreviates: H69AR cells + 2 uM doxorubicin, measured here: viability with 2 uM doxorubicin, stronger effect = lower value.
Where [10] appears, read: H69AR cells, compound alone cytotoxicity.

Receptor tyrosine-protein kinase erbB-2 (Homo sapiens), sequence (P04626 whole entry, looked up): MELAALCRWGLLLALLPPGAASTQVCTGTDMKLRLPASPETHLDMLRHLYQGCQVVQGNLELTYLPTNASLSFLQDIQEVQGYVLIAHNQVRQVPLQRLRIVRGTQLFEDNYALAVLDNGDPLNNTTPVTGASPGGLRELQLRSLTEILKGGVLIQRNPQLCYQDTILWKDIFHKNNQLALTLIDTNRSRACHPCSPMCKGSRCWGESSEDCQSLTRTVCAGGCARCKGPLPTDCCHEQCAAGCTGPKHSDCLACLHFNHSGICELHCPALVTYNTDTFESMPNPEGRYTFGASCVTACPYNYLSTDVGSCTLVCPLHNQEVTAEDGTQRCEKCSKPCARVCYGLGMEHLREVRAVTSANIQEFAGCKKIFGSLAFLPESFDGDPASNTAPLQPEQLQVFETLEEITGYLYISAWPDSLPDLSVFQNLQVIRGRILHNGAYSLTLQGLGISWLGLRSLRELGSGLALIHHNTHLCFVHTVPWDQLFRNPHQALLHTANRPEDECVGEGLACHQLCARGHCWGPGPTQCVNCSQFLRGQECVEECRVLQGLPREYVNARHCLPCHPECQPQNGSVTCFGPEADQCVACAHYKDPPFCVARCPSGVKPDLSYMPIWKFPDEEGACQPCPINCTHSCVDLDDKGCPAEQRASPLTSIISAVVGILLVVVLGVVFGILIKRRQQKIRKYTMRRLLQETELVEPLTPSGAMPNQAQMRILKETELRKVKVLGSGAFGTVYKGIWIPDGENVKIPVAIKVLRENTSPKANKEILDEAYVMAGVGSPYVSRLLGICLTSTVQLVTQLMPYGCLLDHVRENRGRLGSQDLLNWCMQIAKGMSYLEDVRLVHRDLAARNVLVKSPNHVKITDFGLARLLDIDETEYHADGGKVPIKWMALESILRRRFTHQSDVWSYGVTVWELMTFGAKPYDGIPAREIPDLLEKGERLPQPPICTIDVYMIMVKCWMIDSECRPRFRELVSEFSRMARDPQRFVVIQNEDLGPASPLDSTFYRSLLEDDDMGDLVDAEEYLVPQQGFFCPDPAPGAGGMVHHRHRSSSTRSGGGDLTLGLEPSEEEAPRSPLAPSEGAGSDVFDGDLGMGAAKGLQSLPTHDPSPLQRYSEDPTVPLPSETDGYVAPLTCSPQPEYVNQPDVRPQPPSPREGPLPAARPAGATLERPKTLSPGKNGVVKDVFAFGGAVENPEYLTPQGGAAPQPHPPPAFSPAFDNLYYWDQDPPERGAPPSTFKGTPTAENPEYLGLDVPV

Consider `O=C(CCN1CCN(c2ccc(F)cc2)CC1)Nc1ccccc1F`, for which the viability (in general, a read-out of living cells in per cent, often relative to untreated cells) is 91.5% in assay [1]; 91.5% (inactive) in assay [3]; 90.4% (inactive) in assay [4]; 86% (inactive) in assay [5]; 91.3% in assay [6] (setting [9]); 86% in assay [6] (setting [10]). The Her2 level in assay [2] was 91% (inactive). Besides, the differential viability (reversal) in assay [6] (H69AR cells + 2 uM doxorubicin) was -5.33% (inactive). In addition, the figures for the inhibition in assay [7] and in assay [8] were -5.73% (inactive) and 4.75% (inactive), respectively.

Take `O=c1c2c(-c3ccccc3)csc2nc2n1CCC2`: the viability in assay [1] is 81%; in assay [3], 81% (inactive); in assay [4] it was 77.2% (inactive); in assay [5], 79.4% (inactive); in assay [6] (setting [9]) it was 84.4%; in assay [6] (setting [10]), 79.4%. In addition, in assay [2], the Her2 level is 99% (inactive). In assay [6] (H69AR cells + 2 uM doxorubicin), the differential viability (reversal) was -4.97% (inactive). For the same compound, the inhibition (in general, the change of the read-out against control, counted positive when it falls) is 2.84% (inactive) in assay [7] and 29.2% (inactive) in assay [8].

For the compound `CCC(C)OC(=O)n1ccc(C(=O)Nc2nccs2)n1` (stereo not given), the viability in assay [1] is 106%; in assay [3], 106% (inactive); in assay [4] it was 91.4% (inactive); in assay [5] it was 91.4% (inactive); in assay [6] (setting [9]), 95.6%; in assay [6] (setting [10]) it was 91.4%. Moreover, the Her2 level in assay [2] was 84% (inactive). Also, the differential viability (reversal) in assay [6] (H69AR cells + 2 uM doxorubicin) is -4.24% (inactive). The figures for the inhibition in assay [7] and in assay [8] were 0.53% (inactive) and -4.19% (inactive), respectively.

Turning to `CCCOc1nc(N)c(C#N)c(-c2ccccc2F)c1C#N`, the viability in assay [1] is 98.5%; in assay [3], 98.5% (inactive); in assay [4] it was 82.6% (inactive); in assay [5], 89.7% (inactive); in assay [6] (setting [9]) it was 60.7%; in assay [6] (setting [10]), 89.7%. Besides, the Her2 level in assay [2] is 114% (inactive). The differential viability (reversal) in assay [6] (H69AR cells + 2 uM doxorubicin) is 29% (inactive). The inhibition in assay [7] is -2.53% (inactive); in assay [8], -9.52% (inactive).

On to `O=C(Cn1nnc(-c2ccc(CN3CCOCC3)cc2)n1)NC1CCCCC1`, for which the viability in assay [1] is 108%; in assay [3], 108% (inactive); in assay [4] it was 106% (inactive); in assay [5], 101% (inactive); in assay [6] (setting [9]), 97.1%; in assay [6] (setting [10]), 101%. Further, the Her2 level in assay [2] is 104% (inactive). In addition, the differential viability (reversal) in assay [6] (H69AR cells + 2 uM doxorubicin) is 4.09% (inactive). In addition, the inhibition in assay [7] was -5.73% (inactive); in assay [8], 3.28% (inactive).

As for `CCOc1cc(C2C(C(=O)OC(C)C)=C(C)N=C3SCCC(=O)N32)ccc1OC(C)=O` (stereo not given), the viability in assay [1] was 93%; in assay [3], 93% (inactive); in assay [4] it was 96.5% (inactive); in assay [5], 93.3% (inactive); in assay [6] (setting [9]) it was 89.9%; in assay [6] (setting [10]) it was 93.3%. Moreover, in assay [2], the Her2 level was 78.5% (inactive). The differential viability (reversal) in assay [6] (H69AR cells + 2 uM doxorubicin) was 3.33% (inactive). Further, the inhibition was -2.89% (inactive) in assay [7] and 2.18% (inactive) in assay [8].

On to `Cc1cccc(NC(=O)CCN2CCN(C/C=C/c3ccccc3)CC2)c1`, for which the viability is 87.5% in assay [1]; 87.5% (inactive) in assay [3]; 66% (inactive) in assay [4]; 86.3% (inactive) in assay [5]; 96.1% in assay [6] (setting [9]); 86.3% in assay [6] (setting [10]). Moreover, the Her2 level in assay [2] was 84.5% (inactive). Moreover, the differential viability (reversal) in assay [6] (H69AR cells + 2 uM doxorubicin) was -9.71% (inactive). In addition, the inhibition in assay [7] was -2.53% (inactive); in assay [8], 3.23% (inactive).

With `COc1ccc(-c2cc(C(F)(F)F)nc(N3CCN(c4ccc(F)cc4)CC3)n2)cc1OC`, the viability in assay [1] is 78.5%; in assay [3], 78.5% (inactive); in assay [4], 71.7% (inactive); in assay [5], 85.5% (inactive); in assay [6] (setting [9]), 79.1%; in assay [6] (setting [10]), 85.5%. Also, in assay [2], the Her2 level is 88% (inactive). Further, the differential viability (reversal) in assay [6] (H69AR cells + 2 uM doxorubicin) is 6.42% (inactive). Further, the inhibition in assay [7] is -2.97% (inactive); in assay [8], 13.9% (inactive).

For `CC(C)CNC(=O)c1c(N)n(/N=C/c2ccccn2)c2nc3ccccc3nc12`, the viability in assay [1] was 88.5%; in assay [3], 88.5% (inactive); in assay [4], 80.4% (inactive); in assay [5], 83.9% (inactive); in assay [6] (setting [9]), 81%; in assay [6] (setting [10]), 83.9%. In addition, the Her2 level in assay [2] is 92.5% (inactive). The differential viability (reversal) in assay [6] (H69AR cells + 2 uM doxorubicin) was 2.92% (inactive). The inhibition in assay [7] is -4.67% (inactive); in assay [8] it was -1.48% (inactive).

Regarding `Cc1cc(S(=O)(=O)NC2CCCCC2)ccc1OCC(=O)NCc1ccccn1`, the viability in assay [1] was 91.5%; in assay [3], 91.5% (inactive); in assay [4], 105% (inactive); in assay [5] it was 99.1% (inactive); in assay [6] (setting [9]), 92.8%; in assay [6] (setting [10]), 99.1%. In addition, the Her2 level in assay [2] is 84% (inactive). Also, the differential viability (reversal) in assay [6] (H69AR cells + 2 uM doxorubicin) is 6.34% (inactive). Moreover, the inhibition in assay [7] is -0.53% (inactive); in assay [8], 4.52% (inactive).

Regarding `CCc1cc2c(=O)n(C(C)C(=O)OC3CCCCC3)cnc2s1` (stereo not given), the viability in assay [1] was 102%; in assay [3] it was 102% (inactive); in assay [4], 90.1% (inactive); in assay [5] it was 81.6% (inactive); in assay [6] (setting [9]) it was 85.9%; in assay [6] (setting [10]), 81.6%. In assay [2], the Her2 level was 117% (inactive). In addition, in assay [6] (H69AR cells + 2 uM doxorubicin), the differential viability (reversal) is -4.32% (inactive). Besides, the inhibition in assay [7] was -6.62% (inactive); in assay [8], -5.83% (inactive).

Regarding `CC(=O)c1cccc(S(=O)(=O)NCC(c2ccco2)N2CCCCC2)c1` (stereo not given), the viability was 101% in assay [1]; 101% (inactive) in assay [3]; 96% (inactive) in assay [4]; 99.4% (inactive) in assay [5]; 87.5% in assay [6] (setting [9]); 99.4% in assay [6] (setting [10]). The Her2 level in assay [2] is 80% (inactive). The differential viability (reversal) in assay [6] (H69AR cells + 2 uM doxorubicin) was 11.9% (inactive). Also, the inhibition in assay [7] is -0.91% (inactive); in assay [8], -7.3% (inactive).

Turning to `CCC(c1nnnn1Cc1ccco1)N(CCc1ccccc1)Cc1cc2cccc(C)c2[nH]c1=O` (stereo not given), the viability in assay [1] is 105%; in assay [3], 105% (inactive); in assay [4], 69.2% (inactive); in assay [5], 62.9% (inactive); in assay [6] (setting [9]), 66.1%; in assay [6] (setting [10]), 62.9%. Besides, the Her2 level in assay [2] is 77.5% (inactive). In addition, the differential viability (reversal) in assay [6] (H69AR cells + 2 uM doxorubicin) was -3.2% (inactive). For the same compound, the inhibition in assay [7] is -5% (inactive); in assay [8], -2.67% (inactive).

Consider `O=C(OCC(=O)N1CCCCCC1)c1cccs1`, for which the viability was 99% in assay [1]; 99% (inactive) in assay [3]; 103% (inactive) in assay [4]; 106% (inactive) in assay [5]; 96.7% in assay [6] (setting [9]); 106% in assay [6] (setting [10]). Further, in assay [2], the Her2 level is 95.5% (inactive). Besides, in assay [6] (H69AR cells + 2 uM doxorubicin), the differential viability (reversal) is 9.71% (inactive). For the same compound, the inhibition in assay [7] is -0.67% (inactive); in assay [8], 1.77% (inactive).

Consider `Cc1nc(/N=C(\N)Nc2ccccc2)nc2ccccc12`, for which the viability is 91.5% in assay [1]; 91.5% (inactive) in assay [3]; 74.5% (inactive) in assay [4]; 78.7% (inactive) in assay [5]; 99.7% in assay [6] (setting [9]); 78.7% in assay [6] (setting [10]). In addition, the Her2 level in assay [2] is 67.5% (inactive). Besides, the differential viability (reversal) in assay [6] (H69AR cells + 2 uM doxorubicin) is -21% (inactive). Besides, the inhibition in assay [7] is -0.26% (inactive); in assay [8] it was 10.5% (inactive).
